Converted amounts (≈) assume the structure as drawn.
Legend:
Anas sp. [1] = assay: Concentration required to reduce the viral DNA in infected cells to 50% of untreated infected controls of Hepatitis B virus in primary duck hepatocyte (DHBV) cultures; format: functional
How it was run: (§1)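 Primary hepatocytes from 9–14 day old ducklings persistently infected with DHBV, in L-15 with 5% FBS plus antibiotics. Compound was serially diluted and added in triplicate from day 2, with medium changed every second day to day 12; cells were harvested day 14. Viral DNA was measured by 32P-probe dot-blot and phosphorimaging, and EC50 was taken as 50% reduction versus untreated infected cells.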

HFF [2] = assay: Cytotoxic concentration required to reduce the uptake of neutral red stain by uninfected cell monolayers to 50% of untreated uninfected human foreskin fibroblasts (HFF); format: functional
How it was run: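 Neutral red uptake was measured in uninfected human foreskin fibroblast monolayers after 7 days of exposure. CC50 is 50% of untreated uninfected cells; ">" means 50% was not reached at the highest concentration tested.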

HFF [3] = assay: Concentration required to reduce the proliferation of HFF (human foreskin fibroblasts) cells to 50% of untreated controls; format: functional, cell-based
Daudi = assay: Concentration required to reduce the proliferation of Daudi cells to 50% of untreated controls; format: functional, cell-based; conditions: Homo sapiens
How it was run: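 Daudi cells were grown in suspension, so no trypsin detachment was used. CC50 is the concentration reducing proliferation to 50% of untreated controls.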

Anas sp. [4] = assay: In vitro antiviral activity against Hepatitis B virus in primary duck hepatocyte (DHBV) cultures and expressed as percent inhibition of viral DNA at 10 ug/mL; format: functional
How it was run: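 DHBV-infected primary duck hepatocytes in L-15 with 5% FBS were treated at 10 µg/mL final in triplicate from day 2 to day 12, with medium changed every second day, and harvested day 14. DNA was extracted and dot-blot hybridized with a 32P DHBV probe, then quantified by phosphorimaging. % inhibition = (untreated − treated)×100/untreated, averaged over triplicates.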

[5] = Concentration required to reduce the proliferation of PHA stimulated human peripheral blood T lymphocytes to 50% of untreated PHA stimulated control; format: functional
How it was run: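 Nylon-wool-enriched T cells from normal donor buffy coats, 2 × 10^5 per well in serum-free AIM V, were stimulated with PHA at 1 µg/mL final. Compounds from DMSO stock were tested in triplicate from 50 µg/mL in serial dilutions. After 3–4 days at 37 °C, cells were pulsed with [3H]thymidine 1 µCi/well for 18 h and counted by scintillation. Counts were compared with DMSO-matched PHA controls.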

Vero = assay: Cytotoxic concentration required to reduce the viability of Vero cells as determined by MTT assay; format: functional; conditions: Chlorocebus sabaeus
How it was run: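 Vero cells were seeded at 2.5 × 10^4 per well and attached for 6–8 h. They were then exposed for 3 days at 37 °C to 200–1.5 µg/mL, with a DMSO control. MTT was added for 4 h, solubilized overnight, and absorbance read at 560–650 nm. CC50 is 50% viability of untreated control.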

Anas sp. [6] = assay: Concentration required to reduce the viral DNA in infected cells to 50% of untreated infected controls of Hepatitis B virus in primary duck hepatocyte (DHBV) cultures.; format: functional, organism-based; how it was run: as §1

Row | IC50 (Daudi) [µg/mL] | SMILES | EC50 (Anas sp. [1]) [µg/mL] | CC50 (HFF [2]) [µg/mL] | IC50 (HFF [3]) [µg/mL] | inhibition at 10 µg/mL (Anas sp. [4]) [%] | IC50 [5] [µg/mL] | CC50 (Vero) [µg/mL] | EC50 (Anas sp. [6]) [µg/mL]
1 |  | CC(N=[N+]=[N-])c1cn(COCCO)c(=O)[nH]c1=O (stereo not given) | > 10 |  |  |  |  |  | 
2 |  | CC(N=[N+]=[N-])c1cn(CCC(CO)CO)c(=O)[nH]c1=O (stereo not given) | 0.1 (≈ 0.353 µM) |  |  |  |  |  | 
3 | > 50 | C=C(N=[N+]=[N-])c1cn(COCCO)c(=O)[nH]c1=O | 0.01 (≈ 0.0395 µM) | > 100 | > 100 | 84 | > 50 | > 100 | 
4 | > 50 | C=C(N=[N+]=[N-])c1cn(CCC(CO)CO)c(=O)[nH]c1=O | 0.01 (≈ 0.0356 µM) | > 100 | > 100 | 93 | > 50 | > 200 | 
5 | > 50 | C=C(N=[N+]=[N-])c1cn(COC(CO)CO)c(=O)[nH]c1=O | 0.01 (≈ 0.0353 µM) | > 100 | 100 (≈ 353 µM) | 86 | > 50 | > 200 | 
6 |  | CC(N=[N+]=[N-])c1cn(COC(CO)CO)c(=O)[nH]c1=O (stereo not given) | 1 (≈ 3.51 µM) |  |  |  |  |  | 
7 |  | Nc1nc2c(ncn2COC(CO)CO)c(=O)[nH]1 [GANCICLOVIR] | 1.5 (≈ 5.88 µM) |  |  |  |  |  | 
8 |  | Nc1ccn([C@@H]2CS[C@H](CO)O2)c(=O)n1 [LAMIVUDINE] | 0.01 (≈ 0.0436 µM) |  |  | 96 | > 50 | > 100 | 
9 |  | Nc1nc(O)c2ncn(CCC(CO)CO)c2n1 [PENCICLOVIR] |  |  |  |  |  |  | 0.3 (≈ 1.18 µM)

From ChEMBL document CHEMBL1135408, “Design and synthesis of novel 5-substituted acyclic pyrimidine nucleosides as potent and selective inhibitors of hepatitis B virus” (J Med Chem, 2002)
